From ChEMBL document CHEMBL1275336, “Identification of a novel pyrrole derivative endowed with antimycobacterial activity and protection index comparable to that of the current antitubercular drugs streptomycin and rifampin” (Bioorg Med Chem, 2010)
Converted amounts (≈) assume the structure as drawn.

Experiments:
[1] = test system: Mycobacterium tuberculosis; assay: Antimycobacterial activity against rifampin-resistant Mycobacterium tuberculosis after 3 to 28 days by twofold dilution method; assay type: functional
Procedure, shortened: (§1)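 Twofold agar dilution in Middlebrook 7H11 with 10% OADC; plates held at 37 °C for 3 or 28 days. MIC is the lowest concentration giving complete inhibition of visible mycobacterial growth. Rifampin, streptomycin and BM521 served as references.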

[2] = test system: Mycobacterium tuberculosis; assay: Antimycobacterial activity against isoniazid-resistant Mycobacterium tuberculosis after 3 to 28 days by twofold dilution method; assay type: functional; procedure, shortened: as §1

Cc1ccc(-c2cc(CN3CCSCC3)c(C)n2-c2ccc(F)cc2)cc1
MIC [1]: 0.5 µg/mL (≈ 1.31 µM)
MIC [2]: 32 µg/mL (≈ 84.1 µM)

CO[C@H]1/C=C/O[C@@]2(C)Oc3c(C)c(O)c4c(O)c(c(/C=N/N5CCN(C)CC5)c(O)c4c3C2=O)NC(=O)/C(C)=C\C=C\[C@H](C)[C@H](O)[C@@H](C)[C@@H](O)[C@@H](C)[C@H](OC(C)=O)[C@@H]1C [RIFAMPIN]
MIC [1]: > 64 µg/mL
MIC [2]: 0.8 µg/mL (≈ 0.972 µM)

CSc1ccc(-c2cc(CN3CCSCC3)c(C)n2-c2ccc(F)cc2)cc1
MIC [1]: 0.25 µg/mL (≈ 0.606 µM)
MIC [2]: > 16 µg/mL

CN[C@@H]1[C@H](O[C@H]2[C@H](O[C@H]3[C@H](O)[C@@H](O)[C@H](N=C(N)N)[C@@H](O)[C@@H]3N=C(N)N)O[C@@H](C)[C@]2(O)C=O)O[C@@H](CO)[C@H](O)[C@H]1O [STREPTOMYCIN]
MIC [1]: 0.5 µg/mL (≈ 0.86 µM)
MIC [2]: 0.5 µg/mL (≈ 0.86 µM)
